Results as given in ChEMBL document CHEMBL1143151, “Design, synthesis and antimalarial activity of benzene and isoquinoline sulfonamide derivatives” (2008).
Values after ≈ are worked out from the molar mass of the structure shown.

These compounds were tested on Plasmodium falciparum (assay: Antimalarial activity against Plasmodium falciparum NF54 after 36-40 hrs).
Assay type: functional
Procedure, shortened: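 P. falciparum NF-54 kept in RPMI-1640 with 25 mM Hepes, 1% D-glucose, 0.23% sodium bicarbonate, 10% heat-inactivated human serum; D-sorbitol (5%) synchronized to ring stage. ~1% ring parasitaemia, 3% haematocrit; compound […] µg/mL, duplicate wells, 37 °C candle jar, 36–40 h. Giemsa smears scored microscopically; MIC = concentration blocking full maturation to schizonts. Pyrimethamine reference.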

In order of falling MIC:
1. CN(CC(O)CNCCc1ccc(O)cc1)S(=O)(=O)c1cccc2cnccc12 (centres undefined)  50 µg/mL (≈ 120 µM)
2. CN(CC(O)CNCCCn1ccnc1)S(=O)(=O)c1cccc2cnccc12 (centres undefined)  50 µg/mL (≈ 124 µM)
3. O=S(=O)(c1cccc2cnccc12)N1CCN(CCO)CC1  50 µg/mL (≈ 156 µM)
4. CN(CC(O)CNCc1ccc(Cl)cc1)S(=O)(=O)c1cccc2cnccc12 (centres undefined)  10 µg/mL (≈ 23.8 µM)
5. Cc1ccc(S(=O)(=O)N2CCN(c3ccc(Cl)cc3)CC2)cc1  10 µg/mL (≈ 28.5 µM)
6. O=[N+]([O-])c1ccc(S(=O)(=O)N2CCN(c3ccccn3)CC2)cc1  10 µg/mL (≈ 28.7 µM)
7. Cc1ccc(S(=O)(=O)N2CCN(CCO)CC2)cc1  10 µg/mL (≈ 35.2 µM)
8. COc1ccc(CCNS(=O)(=O)c2ccccc2)cc1OC  10 µg/mL (≈ 31.1 µM)
9. O=S(=O)(c1ccccc1)N1CCN(c2ccc(Cl)cc2)CC1  10 µg/mL (≈ 29.7 µM)
10. O=S(=O)(NCCCN1CCOCC1)c1ccccc1  10 µg/mL (≈ 35.2 µM)
11. O=[N+]([O-])c1ccc(S(=O)(=O)NCCCN2CCOCC2)cc1  10 µg/mL (≈ 30.4 µM)
12. COc1ccc(CCNS(=O)(=O)c2ccc([N+](=O)[O-])cc2)cc1OC  10 µg/mL (≈ 27.3 µM)
13. CN(CC(O)CNCc1ccccc1)S(=O)(=O)c1cccc2cnccc12 (centres undefined)  10 µg/mL (≈ 25.9 µM)
14. CN1CCN(S(=O)(=O)c2ccc([N+](=O)[O-])cc2)CC1  10 µg/mL (≈ 35 µM)
15. Cc1ccc(S(=O)(=O)N2CCN(C)CC2)cc1  10 µg/mL (≈ 39.3 µM)
16. CCc1nc(N)nc(N)c1-c1ccc(Cl)cc1 [PYRIMETHAMINE]  10 µg/mL (≈ 40.2 µM)
17. Cc1ccc(S(=O)(=O)NCCCN2CCOCC2)cc1  10 µg/mL (≈ 33.5 µM)
18. CN(CC(O)CNCc1ccccc1Cl)S(=O)(=O)c1cccc2cnccc12 (centres undefined)  10 µg/mL (≈ 23.8 µM)
19. O=[N+]([O-])c1ccc(S(=O)(=O)N2CCN(CCO)CC2)cc1  10 µg/mL (≈ 31.7 µM)
20. O=S(=O)(c1ccccc1)N1CCN(c2ccccn2)CC1  10 µg/mL (≈ 33 µM)
21. CN1CCN(S(=O)(=O)c2ccccc2)CC1  10 µg/mL (≈ 41.6 µM)
22. O=[N+]([O-])c1ccc(S(=O)(=O)N2CCN(c3cccc(Cl)c3)CC2)cc1  10 µg/mL (≈ 26.2 µM)
23. NCCN1CCN(S(=O)(=O)c2cccc3cnccc23)CC1  10 µg/mL (≈ 31.2 µM)
24. CN(CC(O)CNCCc1c[nH]c2ccccc12)S(=O)(=O)c1cccc2cnccc12 (centres undefined)  10 µg/mL (≈ 22.8 µM)
25. Cc1ccc(S(=O)(=O)N2CCN(Cc3ccccc3)CC2)cc1  10 µg/mL (≈ 30.3 µM)
26. O=S(=O)(c1ccccc1)N1CCN(CCO)CC1  10 µg/mL (≈ 37 µM)
27. COc1ccc(CCNCC(O)CN(C)S(=O)(=O)c2cccc3cnccc23)cc1 (centres undefined)  10 µg/mL (≈ 23.3 µM)
28. CN(CC(O)CNCc1ccco1)S(=O)(=O)c1cccc2cnccc12 (centres undefined)  10 µg/mL (≈ 26.6 µM)
29. Cc1ccc(S(=O)(=O)NCCCn2ccnc2)cc1  10 µg/mL (≈ 35.8 µM)
30. O=[N+]([O-])c1ccc(S(=O)(=O)N2CCN(Cc3ccccc3)CC2)cc1  10 µg/mL (≈ 27.7 µM)
31. COc1ccc(CCNS(=O)(=O)c2ccc(C)cc2)cc1OC  10 µg/mL (≈ 29.8 µM)
32. COc1ccc(CCNCC(O)CN(C)S(=O)(=O)c2cccc3cnccc23)cc1OC (centres undefined)  10 µg/mL (≈ 21.8 µM)
33. CN(CC(O)CNCc1ccc(Cl)cc1Cl)S(=O)(=O)c1cccc2cnccc12 (centres undefined)  2 µg/mL (≈ 4.4 µM)
34. CN(CC(O)CNCc1ccc(Cl)c(Cl)c1)S(=O)(=O)c1cccc2cnccc12 (centres undefined)  2 µg/mL (≈ 4.4 µM)
